One data set deals with EAE. The data set can be described thus: EAE mouse model of MS. The format is in vivo, C57BL/6 female mice. The conditions noted are these: 50 µg free GpG on days 5, 10, and 15.
Another data set has as its system 2D2 CD4+ T cells. The data set can be described thus: DC/2D2 T cell co-culture, T cell proliferation. Format: cell-based, mice. The conditions noted are these: 48 hours co-culture, dye dilution. In a few lines: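 Splenic CD11c+ DCs from female C57BL/6 mice were isolated by positive selection and plated at 100,000/well in RPMI 1640 with 10% FBS at 37°C and 5% CO2. They were stimulated with CpG (5 µg/mL) plus complex or free controls for 24 h. Splenic CD4+ T cells from 2D2 mice were isolated by negative selection and labelled with eFluor 670 dye. They were co-cultured with the DCs for 48 h, then stained with DAPI and anti-CD4, and dye dilution was read by flow cytometry.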

Regarding “5’-TGACTGTGAAGGTTAGAGATGA-3’ (DNA TGACTGTGAAGGTTAGAGATGA; chemistry not given here) [GpG]”, the “therapeutic effect relative to untreated mice” value with EAE is recorded as “no therapeutic effect”.

On to 5’-TCCATGACGTTCCTGACGTT-3’ [CpG], for which the “CD4+ T cell proliferation” value with 2D2 CD4+ T cells was “did not cause any proliferation”.

These data come from paper PMC5189983 (Biomaterials, 2016).
